From PubChem BioAssay
Sampled rows, rich in hits. Any-hit rate of the full collection: about 2.9%.
CDK5 p35 inh – inhibitors of human CDK5/p35 kinase. Recombinant CDK5/p35, ADP-Glo luminescence, 60 min. Q00535+Q15078. AID 488839. inhibition, % at 10 µM. hit rate 0.01% among 330,000;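 active = highest replicate inhibition of at least 50% and at least 75% of replicates reaching 50%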
PAX8 inh HTS – PAX8 transcriptional activity inhibition; AID 652154; inhibition, % at 12.6 µM; RMG-I TPO-luciferase reporter, SteadyGlo, 24 h; hit rate 1.2% among 360,000;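 active = mean replicate inhibition at least 60% with every replicate also reaching 60%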;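 also: luciferase light reporting Pax8 driven TPO promoter activity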
Env fusion inh – inhibitors of HIV Env-mediated cell fusion | AID 651610 | hit rate 1.1% among 360,000 | inhibition, % at 12.3 µM | HeLa-JRFL Env/CEM21 cell fusion, luciferase;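 active = mean replicate inhibition score of at least 50 and every replicate individually at or above 50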
Cneo AK release – causes C. neoformans cell lysis; adenylate kinase release luminescence, 4 h; normalised: neutral wells 0, clomiphene wells 100; lysis activity, % at 15 µM; hit rate 0.2% among 360,000;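 active = mean lysis activity across replicates of at least 80%, whatever share of replicates individually reach that level; inactive = mean lysis activity below 80%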
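Material – log-phase Cryptococcus neoformans yeast cells · Input – 5 × 10^6 yeast cells/mL · Medium – fresh YPD growth medium · Doses – single compound concentration per well · Timing – static 4 h at 37 °C with compound, 1 h detection · Detection – adenylate kinase release luminescence · Read-out – signal increase indicating cell lysis · Control set – Clomiphene as positive lysis control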
GSIS activator – primary screen for activators of insulin secretion dependent on glucose, INS-1E cells, GLuc reporter luminescence; INS-1E GLuc reporter insulin secretion, 2-3 h; activation, % at 16.6 µM; hit rate 0.61% among 370,000; AID 743287;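 active = lowest replicate activation of at least 40%, so every replicate reaches that level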
dFosB act – enhances mouse delta FosB homodimer DNA binding. purified delta FosB, TAMRA-CDK5 oligo fluorescence polarization; percent of positive-control signal above neutral wells. activation, % at 25 µM. hit rate 0.99% among 340,000. AID 493131;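 active = mean activation above about 17%, with every replicate also reaching it, limit read from the data, passing the limit was not always enough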
Target sequence (P13346 whole entry, looked up): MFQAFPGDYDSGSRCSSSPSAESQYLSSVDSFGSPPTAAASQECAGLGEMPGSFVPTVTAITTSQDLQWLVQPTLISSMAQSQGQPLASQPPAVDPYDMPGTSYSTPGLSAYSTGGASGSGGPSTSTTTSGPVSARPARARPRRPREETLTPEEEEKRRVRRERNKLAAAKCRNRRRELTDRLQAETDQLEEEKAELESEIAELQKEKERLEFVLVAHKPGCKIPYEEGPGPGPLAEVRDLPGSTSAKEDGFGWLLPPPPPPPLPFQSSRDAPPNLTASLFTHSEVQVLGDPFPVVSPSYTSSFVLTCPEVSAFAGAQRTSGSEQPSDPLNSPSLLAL
Numbers stand for hits; ! = a repeat was not active.

How did Cc1ccc(CN(C(=O)c2cccs2)C2CCS(=O)(=O)C2)cc1 (stereo not given) do in these assays?
CDK5 p35 inh: inactive; PAX8 inh HTS: inactive; Env fusion inh: inactive; Cneo AK release: inactive; GSIS activator: 57.0; dFosB act: inactive

What do the screens show for `CCN(C(=O)C1CCN(c2nc(-c3ccc(OC)cc3)no2)CC1)c1ccc(OC)cc1`?
CDK5 p35 inh: inactive; PAX8 inh HTS: inactive; Env fusion inh: 60; Cneo AK release: inactive; GSIS activator: inactive; dFosB act: inactive

Results for CC[C@]1(c2ccccc2OC)ON(c2ccccc2C(F)(F)F)C1=O ?
PAX8 inh HTS: 84; Env fusion inh: inactive; GSIS activator: inactive

What do the screens show for `C[C@H]1CN([C@@H](C)CO)C(=O)c2cc(NC(=O)Nc3cccc4ccccc34)ccc2O[C@H]1CN(C)C`?
PAX8 inh HTS: inactive; Env fusion inh: inactive; Cneo AK release: inactive; GSIS activator: inactive

How did Fc1cccc(Cc2c(-c3ccco3)nc3c4ccccc4ccn23)c1 do in these assays?
PAX8 inh HTS: inactive; Env fusion inh: 68.6; Cneo AK release: inactive; GSIS activator: inactive

What do the screens show for `Cc1ccc(Cn2nnnc2CN2CCC(c3nc4ccc(Cl)cc4[nH]3)CC2)cc1`?
CDK5 p35 inh: inactive; Env fusion inh: 75; Cneo AK release: inactive; dFosB act: inactive

Results for Cc1ncsc1CCOC(=O)c1cccc([N+](=O)[O-])c1 ?
CDK5 p35 inh: inactive; PAX8 inh HTS: inactive; Env fusion inh: inactive; GSIS activator: 41.7!; dFosB act: inactive

What do the screens show for `CN(C)CCNC(=O)c1cc2c(s1)-c1ccc(Cl)cc1SC2`?
CDK5 p35 inh: inactive; PAX8 inh HTS: 93; Env fusion inh: inactive; Cneo AK release: inactive; GSIS activator: 228; dFosB act: inactive

What do the screens show for `O=C(C[C@H]1C[C@@H]2c3cc(NS(=O)(=O)c4ccc(F)cc4)ccc3O[C@@H]2[C@@H](CO)O1)NCc1ccc(Cl)cc1`?
PAX8 inh HTS: inactive; Env fusion inh: inconclusive; Cneo AK release: inactive; GSIS activator: inactive

Results for C[C@@H]1CN([C@H](C)CO)S(=O)(=O)c2ccc(-c3ccc(C(=O)N(C)C)cc3)cc2O[C@H]1CN(C)C(=O)C1CCCCC1 ?
Env fusion inh: inactive; Cneo AK release: inactive; GSIS activator: inactive

Results for O=C1[C@H](Cc2ccccc2)NCCCC[C@@H](c2ccco2)N1Cc1ccccc1 ?
CDK5 p35 inh: inactive; PAX8 inh HTS: inactive; Env fusion inh: 58; Cneo AK release: inactive; GSIS activator: inactive; dFosB act: inactive

How did O=[N+]([O-])c1ccc(N/N=C/c2sc(N3CCOCC3)nc2-c2ccccc2)c(S(=O)(=O)Nc2ccc(Cl)cc2)c1 do in these assays?
CDK5 p35 inh: inactive; PAX8 inh HTS: 102; Env fusion inh: inactive; GSIS activator: inactive; dFosB act: inactive

Results for COc1ccc(C(=O)Oc2ccc(F)cc2C(=O)/C=C/c2ccc(OC)c(OC)c2)cc1 ?
CDK5 p35 inh: inactive; PAX8 inh HTS: inactive; Env fusion inh: inactive; GSIS activator: inactive; dFosB act: inactive

How did COc1cc2c(cc1OC)-c1cc(NC3CC3)nc(=O)n1CC2 do in these assays?
CDK5 p35 inh: inactive; dFosB act: inactive

How did CCC(=O)NC[C@H]1N[C@H](CO)[C@@H]1c1ccc(C2=CCCC2)cc1 do in these assays?
PAX8 inh HTS: inactive; Cneo AK release: inactive; GSIS activator: inactive

What do the screens show for `CC(=O)Nc1ccc(C(=O)N/N=C/c2cccnc2)cc1`?
CDK5 p35 inh: inactive; PAX8 inh HTS: inactive; Env fusion inh: inactive; GSIS activator: inactive; dFosB act: inactive

Results for Cc1noc(C)c1S(=O)(=O)Nc1ccc2c(c1)CC(=O)N([C@@H](C)CO)C[C@@H](C)[C@H](CN(C)Cc1ccc(C(F)(F)F)cc1)O2 ?
Env fusion inh: inactive; Cneo AK release: inactive; GSIS activator: inactive

Results for COc1ccc2c(c1)[nH]c1c(N3CCN(Cc4ccc5c(c4)OCO5)CC3)ncnc12 ?
CDK5 p35 inh: inactive; Env fusion inh: 97; Cneo AK release: inactive; dFosB act: inactive
